The subject of experiment [1] is Rattus norvegicus. Kind of experiment: Wound healing activity in po dosed Swiss albino rat incision wound model assessed as skin breaking strength after 10 days. Type of experiment: functional.
In experiment [2] the test system is Rattus norvegicus. The experiment is described as follows: Wound healing activity in po dosed Swiss albino rat dead space wound model assessed as dry weight of granulation tissue per 100 gm after 24 hrs. The class given is functional. Summed up:
(§1)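 Oral dosing by feeding tube of a 4 mg/mL suspension in 1% (w/v) Tween-80, prepared fresh. Ten groups of four animals: untreated control, a 0.2% (w/w) nitrofurazone ointment reference, and eight test groups. Granulation tissue was weighed wet and dry, and its breaking strength was measured. Values are mean ± SE of 4 animals, analysed by one-way ANOVA with Tukey's test against control.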

Experiment [3] relates to Rattus norvegicus. The experiment is described as follows: Wound healing activity in po dosed Swiss albino rat dead space wound model assessed as wet weight of granulation tissue per 100 gm after 24 hrs. Type of experiment: functional. Put shortly:
as §1

The subject of experiment [4] is Rattus norvegicus. The experiment is described as follows: Wound healing activity in po dosed Swiss albino rat dead space wound model assessed as skin breaking strength after 10 days. Type of experiment: functional. Summed up:
as §1

For experiment [5], the system named is Rattus norvegicus. The experiment is described as follows: Wound healing activity in po dosed Swiss albino rat incision wound model assessed as increase in wet weight of granulation tissue after 24 hrs. Type of experiment: functional, organism-based.
The subject of experiment [6] is Rattus norvegicus. Kind of experiment: Wound healing activity in po dosed Swiss albino rat dead space wound model assessed as granuloma epithelialization and collagenation. Type of experiment: functional, organism-based.
For experiment [7], the system named is Rattus norvegicus. The experiment is described as follows: Wound healing activity in po dosed Swiss albino rat incision wound model assessed as increase in dry weight of granulation tissue after 24 hrs. Type of experiment: functional, organism-based.

The source made the active and inactive calls. No cut-off for these calls is given here.

With `COc1ccc(C(=O)c2ccc(OCC(=O)N3CCC(CCCC4CCN(C(=O)Nc5ccc(Cl)cc5Cl)CC4)CC3)cc2)c(OC)c1`, the Activity in the experiment with Rattus norvegicus [1] is 445.12 g; in the experiment on Rattus norvegicus [2], 17.81 mg; in the experiment on Rattus norvegicus [3], 79 mg; in the experiment on Rattus norvegicus [4] it was 361.6 g.
For `NC(=O)N/N=C/c1ccc([N+](=O)[O-])o1` [NITROFURAZONE], the Activity in the experiment on Rattus norvegicus [1] is given as 875 g.
For `COc1ccc(C(=O)c2ccc(OCC(=O)N3CCC(CCCC4CCN(C(=S)Nc5ccccc5Cl)CC4)CC3)cc2)c(OC)c1`, the outcome in the experiment on Rattus norvegicus [5], with Rattus norvegicus [6] and in the experiment on Rattus norvegicus [7] was Active. Also, the Activity in the experiment with Rattus norvegicus [1] is given as 748.38 g; with Rattus norvegicus [2], 26.04 mg; with Rattus norvegicus [3], 134.79 mg; in the experiment on Rattus norvegicus [4] it was 623.25 g.
As to `COc1ccc(C(=O)c2ccc(OCC(=O)N3CCC(CCCC4CCN(C(=O)Nc5ccccc5Cl)CC4)CC3)cc2)c(OC)c1`, the Activity is listed as 605.49 g in the experiment on Rattus norvegicus [1], 21.01 mg in the experiment with Rattus norvegicus [2], 104.85 mg with Rattus norvegicus [3] and 541.82 g in the experiment on Rattus norvegicus [4]. In the experiment on Rattus norvegicus [6], the outcome was Active.
Turning to `COc1ccc(NC(=S)N2CCC(CCCC3CCN(C(=O)COc4ccc(C(=O)c5ccc(OC)cc5OC)cc4)CC3)CC2)cc1`, the Activity with Rattus norvegicus [1] is 675 g; in the experiment on Rattus norvegicus [2], 12.36 mg; in the experiment with Rattus norvegicus [3], 80.54 mg; in the experiment on Rattus norvegicus [4] it was 355.42 g.
Turning to `COc1ccc(C(=O)c2ccc(OCC(=O)N3CCC(CCCC4CCN(C(=S)Nc5ccc(Cl)cc5Cl)CC4)CC3)cc2)c(OC)c1`, the Activity is 612.5 g in the experiment with Rattus norvegicus [1], 21.02 mg in the experiment with Rattus norvegicus [2], 88.02 mg with Rattus norvegicus [3] and 619.15 g in the experiment with Rattus norvegicus [4].
Regarding `COc1ccc(C(=O)c2ccc(OCC(=O)N3CCC(CCCC4CCN(C(=O)Nc5ccc(F)cc5)CC4)CC3)cc2)c(OC)c1`, the Activity was found to be 552.06 g in the experiment with Rattus norvegicus [1], 17.8 mg in the experiment on Rattus norvegicus [2], 91.31 mg in the experiment with Rattus norvegicus [3] and 451.6 g with Rattus norvegicus [4].
`COc1ccc(NC(=O)N2CCC(CCCC3CCN(C(=O)COc4ccc(C(=O)c5ccc(OC)cc5OC)cc4)CC3)CC2)cc1`: the Activity worked out at 503.89 g in the experiment with Rattus norvegicus [1], 21.59 mg with Rattus norvegicus [2], 112.48 mg with Rattus norvegicus [3] and 414.19 g with Rattus norvegicus [4].
With `COc1ccc(C(=O)c2ccc(OCC(=O)N3CCC(CCCC4CCN(C(=S)Nc5ccc(F)cc5)CC4)CC3)cc2)c(OC)c1`, the outcome in the experiment on Rattus norvegicus [5], in the experiment with Rattus norvegicus [6] and with Rattus norvegicus [7] was Active. Also, the Activity with Rattus norvegicus [1] is given as 760.88 g; in the experiment with Rattus norvegicus [2] it was 26.27 mg; in the experiment with Rattus norvegicus [3], 122.94 mg; in the experiment with Rattus norvegicus [4] it was 645.69 g.

The values are drawn from ChEMBL document CHEMBL1153585, “Evaluation of in vivo wound-healing potential of 2-[4-(2,4-dimethoxy-benzoyl)-phenoxy]-1-[4-(3-piperidin-4-yl-propyl)-piperidin-1-yl]-ethanone derivatives” (2009).
